# Test results as given in ChEMBL document CHEMBL1153014, “Synthesis and antimicrobial properties of polymerizable quaternary ammoniums” (Eur J Med Chem, 2009).
# System: Pseudomonas aeruginosa
# Assay: Microbiostatic activity against Pseudomonas aeruginosa ATCC 9027 after 24 hrs by turbidimetric method
# Format: functional
# Details: ATCC 9027, 24 h
# In short: (§1)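 Exponential-phase bacteria are grown overnight on TSA, then overnight at 30 °C in M9G (pH 7.0). Suspension is adjusted to OD660 0.05 (about 5·10^6–5·10^7 cfu/mL), verified by plate count. Automated serial dilutions of agent in deionised water are inoculated and incubated 24 h at 30 °C. MIC is the first concentration without turbidity.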
row,Structure (SMILES),MIC [µM]
1,C=CC(=O)OCC[N+](C)(C)Cc1ccccc1.[Br-],> 2000
2,C=CC(=O)OCC[N+](C)(C)CCCCCCCCCCCCCC.[Br-],112
3,C=CC(=O)OCC[N+](C)(C)CCCCCCCCCCCC.[Br-],71.1
4,C=CC(=O)OCC[N+](C)(C)CCCCCCCCCC.[Br-],356
5,C=CC(=O)OCCCCCCCCCCC[N+](C)(C)CCCCCCCCCCCCCCCC.[Br-],132
6,C=CC(=O)OCCCCCCCCCCC[N+](C)(C)Cc1ccccc1.[Br-],154
7,C=CC(=O)OCCCCCCCCCCC[N+](C)(C)CCCCCCCCCCCCCC.[Br-],44.8
8,C=CC(=O)OCCCCCCCCCCC[N+](C)(C)CCCCCCCCCCCC.[Br-],58.4
9,C=CC(=O)OCCCCCCCCCCC[N+](C)(C)CCCCCCCCCC.[Br-],79.9
10,C=CC(=O)OCC[N+](C)(C)CCCCCCCCCCCCCCCC.[Br-],237

# System: Candida albicans
# Assay: Microbiostatic activity against Candida albicans ATCC 10231 after 72 hrs by turbidimetric method
# Format: functional
# Details: ATCC 10231, 72 h
# In short: (§2)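 Turbidimetric broth microdilution: automated serial dilutions of agent in sterile deionised water, then inoculation. Spores come from 5–7 day SDA cultures at 25 °C, harvested in M9G (pH 5.0) and gauze-filtered to remove mycelium. Inoculum is set to 5·10^6–5·10^7 spores/mL by counting cell. Incubation is 72 h at 25 °C. MIC is the first concentration with no turbidity.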
row,Structure (SMILES),MIC [µM]
1,C=CC(=O)OCC[N+](C)(C)Cc1ccccc1.[Br-],> 2000
2,C=CC(=O)OCC[N+](C)(C)CCCCCCCCCCCCCC.[Br-],18.1
3,C=CC(=O)OCC[N+](C)(C)CCCCCCCCCCCC.[Br-],63.8
4,C=CC(=O)OCC[N+](C)(C)CCCCCCCCCC.[Br-],278
5,C=CC(=O)OCCCCCCCCCCC[N+](C)(C)CCCCCCCCCCCCCCCC.[Br-],27.1
6,C=CC(=O)OCCCCCCCCCCC[N+](C)(C)Cc1ccccc1.[Br-],154
7,C=CC(=O)OCCCCCCCCCCC[N+](C)(C)CCCCCCCCCCCCCC.[Br-],16.8
8,C=CC(=O)OCCCCCCCCCCC[N+](C)(C)CCCCCCCCCCCC.[Br-],14.8
9,C=CC(=O)OCCCCCCCCCCC[N+](C)(C)CCCCCCCCCC.[Br-],19
10,C=CC(=O)OCC[N+](C)(C)CCCCCCCCCCCCCCCC.[Br-],24

# System: Aspergillus niger
# Assay: Microbiostatic activity against Aspergillus niger ATCC 6275 after 72 hrs by turbidimetric method
# Format: functional
# Details: ATCC 6275, 72 h
# In short: as §2
row,Structure (SMILES),MIC [µM]
1,C=CC(=O)OCC[N+](C)(C)Cc1ccccc1.[Br-],507
2,C=CC(=O)OCC[N+](C)(C)CCCCCCCCCCCCCC.[Br-],178
3,C=CC(=O)OCC[N+](C)(C)CCCCCCCCCCCC.[Br-],63.8
4,C=CC(=O)OCC[N+](C)(C)CCCCCCCCCC.[Br-],175
5,C=CC(=O)OCCCCCCCCCCC[N+](C)(C)CCCCCCCCCCCCCCCC.[Br-],31.4
6,C=CC(=O)OCCCCCCCCCCC[N+](C)(C)Cc1ccccc1.[Br-],154
7,C=CC(=O)OCCCCCCCCCCC[N+](C)(C)CCCCCCCCCCCCCC.[Br-],24.9
8,C=CC(=O)OCCCCCCCCCCC[N+](C)(C)CCCCCCCCCCCC.[Br-],14.8
9,C=CC(=O)OCCCCCCCCCCC[N+](C)(C)CCCCCCCCCC.[Br-],19
10,C=CC(=O)OCC[N+](C)(C)CCCCCCCCCCCCCCCC.[Br-],237

# System: Staphylococcus aureus
# Assay: Microbiostatic activity against Staphylococcus aureus ATCC 6538 after 24 hrs by turbidimetric method
# Format: functional
# Details: ATCC 6538, 24 h
# In short: as §1
row,Structure (SMILES),MIC [µM]
1,C=CC(=O)OCC[N+](C)(C)Cc1ccccc1.[Br-],> 2000
2,C=CC(=O)OCC[N+](C)(C)CCCCCCCCCCCCCC.[Br-],178
3,C=CC(=O)OCC[N+](C)(C)CCCCCCCCCCCC.[Br-],71.1
4,C=CC(=O)OCC[N+](C)(C)CCCCCCCCCC.[Br-],356
5,C=CC(=O)OCCCCCCCCCCC[N+](C)(C)CCCCCCCCCCCCCCCC.[Br-],209
6,C=CC(=O)OCCCCCCCCCCC[N+](C)(C)Cc1ccccc1.[Br-],244
7,C=CC(=O)OCCCCCCCCCCC[N+](C)(C)CCCCCCCCCCCCCC.[Br-],104
8,C=CC(=O)OCCCCCCCCCCC[N+](C)(C)CCCCCCCCCCCC.[Br-],34.7
9,C=CC(=O)OCCCCCCCCCCC[N+](C)(C)CCCCCCCCCC.[Br-],64.8
10,C=CC(=O)OCC[N+](C)(C)CCCCCCCCCCCCCCCC.[Br-],275

# System: Pseudomonas aeruginosa
# Assay: Microbicidal activity against Pseudomonas aeruginosa ATCC 9027 after 5 days by microtiter plate method
# Format: functional
# Details: ATCC 9027, 120 h
# In short: (§3)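 Bacterial MIC microtiter plates are held 5 days. For each of the three concentrations above the MIC, 100 µL is plated on TSA or SDA plates. MLC is the first concentration showing no growth after subculture.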
row,Structure (SMILES),MLC [µM]
1,C=CC(=O)OCC[N+](C)(C)Cc1ccccc1.[Br-],> 2000
2,C=CC(=O)OCC[N+](C)(C)CCCCCCCCCCCCCC.[Br-],114
3,C=CC(=O)OCC[N+](C)(C)CCCCCCCCCCCC.[Br-],71.1
4,C=CC(=O)OCC[N+](C)(C)CCCCCCCCCC.[Br-],416
5,C=CC(=O)OCCCCCCCCCCC[N+](C)(C)CCCCCCCCCCCCCCCC.[Br-],317
6,C=CC(=O)OCCCCCCCCCCC[N+](C)(C)Cc1ccccc1.[Br-],447
7,C=CC(=O)OCCCCCCCCCCC[N+](C)(C)CCCCCCCCCCCCCC.[Br-],103
8,C=CC(=O)OCCCCCCCCCCC[N+](C)(C)CCCCCCCCCCCC.[Br-],64.7
9,C=CC(=O)OCCCCCCCCCCC[N+](C)(C)CCCCCCCCCC.[Br-],188
10,C=CC(=O)OCC[N+](C)(C)CCCCCCCCCCCCCCCC.[Br-],283

# System: Candida albicans
# Assay: Microbicidal activity against Candida albicans ATCC 10231 after 7 days by microtiter plate method
# Format: functional
# Details: ATCC 10231, 168 h
# In short: (§4)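 Fungal MIC microplates are kept 7 days. 100 µL from each of the three concentrations above the MIC is subcultured onto agent-free TSA or SDA plates. MLC is the lowest concentration giving no growth.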
row,Structure (SMILES),MLC [µM]
1,C=CC(=O)OCC[N+](C)(C)Cc1ccccc1.[Br-],> 2000
2,C=CC(=O)OCC[N+](C)(C)CCCCCCCCCCCCCC.[Br-],18.4
3,C=CC(=O)OCC[N+](C)(C)CCCCCCCCCCCC.[Br-],63.8
4,C=CC(=O)OCC[N+](C)(C)CCCCCCCCCC.[Br-],359
5,C=CC(=O)OCCCCCCCCCCC[N+](C)(C)CCCCCCCCCCCCCCCC.[Br-],40.4
6,C=CC(=O)OCCCCCCCCCCC[N+](C)(C)Cc1ccccc1.[Br-],447
7,C=CC(=O)OCCCCCCCCCCC[N+](C)(C)CCCCCCCCCCCCCC.[Br-],16.8
8,C=CC(=O)OCCCCCCCCCCC[N+](C)(C)CCCCCCCCCCCC.[Br-],15.4
9,C=CC(=O)OCCCCCCCCCCC[N+](C)(C)CCCCCCCCCC.[Br-],30.4
10,C=CC(=O)OCC[N+](C)(C)CCCCCCCCCCCCCCCC.[Br-],24.7

# System: Aspergillus niger
# Assay: Microbicidal activity against Aspergillus niger ATCC 6275 after 7 days by microtiter plate method
# Format: functional
# Details: ATCC 6275, 168 h
# In short: as §4
row,Structure (SMILES),MLC [µM]
1,C=CC(=O)OCC[N+](C)(C)Cc1ccccc1.[Br-],600
2,C=CC(=O)OCC[N+](C)(C)CCCCCCCCCCCCCC.[Br-],232
3,C=CC(=O)OCC[N+](C)(C)CCCCCCCCCCCC.[Br-],63.8
4,C=CC(=O)OCC[N+](C)(C)CCCCCCCCCC.[Br-],280
5,C=CC(=O)OCCCCCCCCCCC[N+](C)(C)CCCCCCCCCCCCCCCC.[Br-],40.4
6,C=CC(=O)OCCCCCCCCCCC[N+](C)(C)Cc1ccccc1.[Br-],238
7,C=CC(=O)OCCCCCCCCCCC[N+](C)(C)CCCCCCCCCCCCCC.[Br-],24.9
8,C=CC(=O)OCCCCCCCCCCC[N+](C)(C)CCCCCCCCCCCC.[Br-],14.8
9,C=CC(=O)OCCCCCCCCCCC[N+](C)(C)CCCCCCCCCC.[Br-],19.3
10,C=CC(=O)OCC[N+](C)(C)CCCCCCCCCCCCCCCC.[Br-],283

# System: Staphylococcus aureus
# Assay: Microbicidal activity against Staphylococcus aureus ATCC 6538 after 5 days by microtiter plate method
# Format: functional
# Details: ATCC 6538, 120 h
# In short: as §3
row,Structure (SMILES),MLC [µM]
1,C=CC(=O)OCC[N+](C)(C)Cc1ccccc1.[Br-],> 2000
2,C=CC(=O)OCC[N+](C)(C)CCCCCCCCCCCCCC.[Br-],232
3,C=CC(=O)OCC[N+](C)(C)CCCCCCCCCCCC.[Br-],71.1
4,C=CC(=O)OCC[N+](C)(C)CCCCCCCCCC.[Br-],359
5,C=CC(=O)OCCCCCCCCCCC[N+](C)(C)CCCCCCCCCCCCCCCC.[Br-],274
6,C=CC(=O)OCCCCCCCCCCC[N+](C)(C)Cc1ccccc1.[Br-],306
7,C=CC(=O)OCCCCCCCCCCC[N+](C)(C)CCCCCCCCCCCCCC.[Br-],164
8,C=CC(=O)OCCCCCCCCCCC[N+](C)(C)CCCCCCCCCCCC.[Br-],34.7
9,C=CC(=O)OCCCCCCCCCCC[N+](C)(C)CCCCCCCCCC.[Br-],72.6
10,C=CC(=O)OCC[N+](C)(C)CCCCCCCCCCCCCCCC.[Br-],283

# System: not listed separately
# Assay: Critical micelle concentration by conductimetry
# Format: physicochemical
# Details: not given
row,Structure (SMILES),CMC
1,C=CC(=O)OCC[N+](C)(C)Cc1ccccc1.[Br-],4.6 ×10⁻² mol/L
2,C=CC(=O)OCC[N+](C)(C)CCCCCCCCCCCCCC.[Br-],2.99 mM
3,C=CC(=O)OCC[N+](C)(C)CCCCCCCCCCCC.[Br-],6.45 mM
4,C=CC(=O)OCC[N+](C)(C)CCCCCCCCCC.[Br-],1.16 ×10⁻² mol/L
5,C=CC(=O)OCCCCCCCCCCC[N+](C)(C)CCCCCCCCCCCCCCCC.[Br-],1.66 ×10⁻⁴ mol/L
6,C=CC(=O)OCCCCCCCCCCC[N+](C)(C)Cc1ccccc1.[Br-],3.34 ×10⁻² mol/L
7,C=CC(=O)OCCCCCCCCCCC[N+](C)(C)CCCCCCCCCCCCCC.[Br-],4.68 ×10⁻⁴ mol/L
8,C=CC(=O)OCCCCCCCCCCC[N+](C)(C)CCCCCCCCCCCC.[Br-],9.66 ×10⁻⁴ mol/L
9,C=CC(=O)OCCCCCCCCCCC[N+](C)(C)CCCCCCCCCC.[Br-],2.79 mM
10,C=CC(=O)OCC[N+](C)(C)CCCCCCCCCCCCCCCC.[Br-],1.95 mM
